From ChEMBL document CHEMBL1125540, “Antiviral and antitumor structure-activity relationship studies on tetracyclic eudistomines” (1992)
Converted amounts (≈) assume the structure as drawn.

What was measured:
Assay type in all cases: functional
[1] = Evaluation for antiviral activity against herpes simplex virus-1(TK-) (B2006) in primary rabbit kidney cell cultures(PRK) (Concentration required to reduce virus-induced cytopathogenicity by 50%); settings: Oryctolagus cuniculus
[2] = tested on: Influenza A virus; assay: Concentration required to reduce influenza virus A (ishikawa) induced cytopathogenicity by 50%
How it was run: (§1)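 Influenza A and B virus replication in MDCK cultures. Antiviral value is the concentration giving 50% reduction of virus-induced cytopathogenicity. Cytotoxicity is the concentration causing a microscopically detectable change in normal cell morphology.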

[3] = tested on: MT4; assay: Inhibitory effect on the proliferation of human T-lymphocyte (MT-4); settings: read-out: ID50 (the source's name)
How it was run: (§2)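 Proliferation assay in murine leukemia L1210, human T-lymphoblast Molt-4F and human T-lymphocyte MT-4 cells. ID50 is the dose inhibiting tumor cell proliferation by 50%, expressed in μg/mL.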

[4] = tested on: Vero; assay: Evaluation in Vero cell cultures for cytotoxicity that is to cause microscopically detectable alteration of normal cell morphology; settings: Chlorocebus sabaeus
How it was run: (§3)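 Vero cultures were infected with parainfluenza-3, reovirus-1, Sindbis, Coxsackie B4 or Semliki forest virus. Values are concentrations giving 50% reduction of virus-induced cytopathogenicity, or a microscopically detectable alteration of normal cell morphology for cytotoxicity. Each is the average of two separate experiments.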

[5] = tested on: MOLT-4F; assay: Inhibitory effect on the proliferation of human T-lymphoblast cells (Molt-4F); settings: read-out: ID50 (the source's name); how it was run: as §2
[6] = Evaluation for antiviral activity against herpes simplex virus-1(F) in primary rabbit kidney cell cultures(PRK) (Concentration required to reduce virus-induced cytopathogenicity by 50%); settings: Oryctolagus cuniculus
[7] = Evaluation for antiviral activity against herpes simplex virus-2(Lyons) in primary rabbit kidney cell cultures(PRK) (Concentration required to reduce virus-induced cytopathogenicity by 50%); settings: Oryctolagus cuniculus
[8] = Evaluation for antiviral activity against herpes simplex virus-1 (McIntyre) in primary rabbit kidney cell cultures(PRK) (Concentration required to reduce virus-induced cytopathogenicity by 50%); settings: Oryctolagus cuniculus
[9] = tested on: HeLa; assay: Evaluation for antiviral activity against Coxsackie virus B4 in HeLa cell cultures (Concentration required to reduce virus-induced cytopathogenicity by 50%); settings: Homo sapiens
How it was run: (§4)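 HeLa cultures were infected with respiratory syncytial, vesicular stomatitis, Coxsackie B4 or polio-1 virus. The antiviral end-point is 50% reduction of virus-induced cytopathogenicity. Cytotoxicity is the minimum concentration producing microscopically detectable alteration of normal cell morphology.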

[10] = tested on: MDCK; assay: Compound was evaluated in MDCK cell cultures for cytotoxicity that is to cause microscopically detectable alteration of normal cell morphology; settings: Canis lupus familiaris; how it was run: as §1
[11] = tested on: L1210; assay: Inhibitory effect on the proliferation of murine leukemia cells (L1210); settings: Mus musculus, read-out: ID50 (the source's name); how it was run: as §2
[12] = tested on: HeLa; assay: Compound was evaluated for antiviral activity against respiratory syncitial virus (long) in HeLa cell cultures (Concentration required to reduce virus-induced cytopathogenicity by 50%); settings: Homo sapiens; how it was run: as §4
[13] = Evaluation for antiviral activity against vesicular stomatitis virus in primary rabbit kidney cell cultures(PRK) (Concentration required to reduce virus-induced cytopathogenicity by 50%); settings: Oryctolagus cuniculus
[14] = tested on: HeLa; assay: Evaluation in HeLa cell cultures for cytotoxicity that is to cause microscopically detectable alteration of normal cell morphology; settings: Homo sapiens; how it was run: as §4
[15] = Evaluated for antiviral activity against herpes simplex virus-1(KOS) in primary rabbit kidney cell cultures(PRK) (Concentration required to reduce virus-induced cytopathogenicity by 50%); settings: Oryctolagus cuniculus
[16] = tested on: Influenza B virus; assay: Concentration required to reduce influenza virus B (singapore) induced cytopathogenicity by 50%; how it was run: as §1
[17] = Evaluation in PRK cell cultures for cytotoxicity that is to cause microscopically detectable alteration of normal cell morphology; settings: Oryctolagus cuniculus
[18] = tested on: Vero; assay: Evaluation for antiviral activity against reo virus-1 in Vero cell cultures (Concentration required to reduce virus-induced cytopathogenicity by 50%); settings: Chlorocebus sabaeus; how it was run: as §3
[19] = tested on: Vero; assay: Evaluation for antiviral activity against Coxsackie virus B4 in Vero cell cultures (Concentration required to reduce virus-induced cytopathogenicity by 50%); settings: Chlorocebus sabaeus; how it was run: as §3
[20] = tested on: HeLa; assay: Evaluation for antiviral activity against vesicular stomatitis virus in HeLa cell cultures (Concentration required to reduce virus-induced cytopathogenicity by 50%); settings: Homo sapiens; how it was run: as §4
[21] = Evaluation for antiviral activity against herpes simplex virus-2(G) in primary rabbit kidney cell cultures(PRK) (Concentration required to reduce virus-induced cytopathogenicity by 50%); settings: Oryctolagus cuniculus
[22] = tested on: HeLa; assay: Evaluation for antiviral activity against polio virus-1 in HeLa cell cultures (Concentration required to reduce virus-induced cytopathogenicity by 50%); settings: Homo sapiens; how it was run: as §4
[23] = tested on: Vero; assay: Evaluation for antiviral activity against forest virus in Vero cell cultures (Concentration required to reduce virus-induced cytopathogenicity by 50%); settings: Chlorocebus sabaeus; how it was run: as §3
[24] = Evaluation for antiviral activity against vaccinia virus in primary rabbit kidney cell cultures(PRK) (Concentration required to reduce virus-induced cytopathogenicity by 50%); settings: Oryctolagus cuniculus
[25] = Evaluation for antiviral activity against herpes simplex virus-2(196) in primary rabbit kidney cell cultures(PRK) (Concentration required to reduce virus-induced cytopathogenicity by 50%); settings: Oryctolagus cuniculus
[26] = tested on: Vero; assay: Evaluation for antiviral activity against Sindbis virus in Vero cell cultures (Concentration required to reduce virus-induced cytopathogenicity by 50%); settings: Chlorocebus sabaeus; how it was run: as §3
[27] = tested on: Vero; assay: Evaluation for antiviral activity against parainfluenza-3 virus in Vero cell cultures (Concentration required to reduce virus-induced cytopathogenicity by 50%); settings: Chlorocebus sabaeus; how it was run: as §3

COc1ccc2[nH]c3c(c2c1)CCN1OCSC[C@@H](N)[C@@H]31
MIC [1]: 0.04 µg/mL (≈ 0.131 µM) | MIC [2]: > 0.32 µg/mL | IC50 [3]: 0.005 µg/mL (≈ 0.0164 µM) | MCC [4]: > 1 µg/mL | IC50 [5]: 0.0062 µg/mL (≈ 0.0203 µM) | MIC [6]: 0.07 µg/mL (≈ 0.229 µM) | MIC [7]: 0.04 µg/mL (≈ 0.131 µM) | MIC [8]: 0.02 µg/mL (≈ 0.0655 µM) | MIC [9]: 0.02 µg/mL (≈ 0.0655 µM) | MCC [10]: 0.8 µg/mL | IC50 [11]: 0.005 µg/mL (≈ 0.0164 µM) | MIC [12]: 0.15 µg/mL (≈ 0.491 µM) | MIC [13]: 0.02 µg/mL (≈ 0.0655 µM) | MCC [14]: 0.4 µg/mL | MIC [15]: 0.045 µg/mL (≈ 0.147 µM) | MIC [16]: > 0.32 µg/mL | MCC [17]: > 1 µg/mL | MIC [18]: 0.07 µg/mL (≈ 0.229 µM) | MIC [19]: 0.07 µg/mL (≈ 0.229 µM) | MIC [20]: 0.02 µg/mL (≈ 0.0655 µM) | MIC [21]: 0.02 µg/mL (≈ 0.0655 µM) | MIC [22]: 0.02 µg/mL (≈ 0.0655 µM) | MIC [23]: 0.07 µg/mL (≈ 0.229 µM) | MIC [24]: 0.02 µg/mL (≈ 0.0655 µM) | MIC [25]: 0.02 µg/mL (≈ 0.0655 µM) | MIC [26]: 0.02 µg/mL (≈ 0.0655 µM)

N[C@@H]1CSCON2CCc3c([nH]c4ccccc34)[C@H]12
MIC [1]: 0.7 µg/mL (≈ 2.54 µM) | MIC [2]: 0.8 µg/mL (≈ 2.91 µM) | IC50 [3]: 0.075 µg/mL (≈ 0.272 µM) | MCC [4]: > 4 µg/mL | IC50 [5]: 0.12 µg/mL (≈ 0.436 µM) | MIC [6]: 0.07 µg/mL (≈ 0.254 µM) | MIC [7]: 0.07 µg/mL (≈ 0.254 µM) | MIC [8]: 0.2 µg/mL (≈ 0.726 µM) | MIC [9]: 0.7 µg/mL (≈ 2.54 µM) | MCC [10]: 8 µg/mL | IC50 [11]: 0.11 µg/mL (≈ 0.399 µM) | MIC [12]: 0.8 µg/mL (≈ 2.91 µM) | MIC [13]: 0.2 µg/mL (≈ 0.726 µM) | MIC [27]: 0.2 µg/mL (≈ 0.726 µM) | MCC [14]: > 4 µg/mL | MIC [15]: 0.7 µg/mL (≈ 2.54 µM) | MIC [16]: 0.8 µg/mL (≈ 2.91 µM) | MCC [17]: > 10 µg/mL | MIC [18]: 0.4 µg/mL (≈ 1.45 µM) | MIC [19]: 0.4 µg/mL (≈ 1.45 µM) | MIC [20]: 0.2 µg/mL (≈ 0.726 µM) | MIC [21]: 0.2 µg/mL (≈ 0.726 µM) | MIC [22]: 0.7 µg/mL (≈ 2.54 µM) | MIC [23]: 0.2 µg/mL (≈ 0.726 µM) | MIC [24]: 0.1 µg/mL (≈ 0.363 µM) | MIC [25]: 0.2 µg/mL (≈ 0.726 µM) | MIC [26]: 0.2 µg/mL (≈ 0.726 µM)

c1ccc2c3c([nH]c2c1)C1CCSCON1CC3 (stereo not drawn)
MIC [1]: > 100 µg/mL | MIC [2]: > 40 µg/mL | IC50 [3]: 96 µg/mL (≈ 369 µM) | MCC [4]: > 40 µg/mL | IC50 [5]: 18.3 µg/mL (≈ 70.3 µM) | MIC [7]: > 100 µg/mL | MIC [8]: > 100 µg/mL | MIC [9]: > 10 µg/mL | MCC [10]: 80 µg/mL | IC50 [11]: 24.9 µg/mL (≈ 95.6 µM) | MIC [12]: > 8 µg/mL | MIC [13]: > 100 µg/mL | MIC [27]: > 10 µg/mL | MCC [14]: > 40 µg/mL | MIC [16]: > 40 µg/mL | MCC [17]: > 200 µg/mL | MIC [18]: > 10 µg/mL | MIC [19]: > 10 µg/mL | MIC [20]: > 10 µg/mL | MIC [21]: > 100 µg/mL | MIC [22]: > 10 µg/mL | MIC [23]: > 10 µg/mL | MIC [24]: > 100 µg/mL | MIC [25]: > 100 µg/mL | MIC [26]: > 10 µg/mL
